Laboratory results reported in ChEMBL document CHEMBL4265962, “Pyrrolidine nucleoside bisphosphonates as antituberculosis agents targeting hypoxanthine-guanine phosphoribosyltransferase” (Eur J Med Chem, 2018).
Values after ≈ are worked out from the molar mass of the structure shown.

Experiments:
[1] = biological target: T1, Hypoxanthine-guanine phosphoribosyltransferase (Mycobacterium tuberculosis (strain ATCC 25618 / H37Rv), UniProt P9WHQ9); assay: Inhibition of Mycobacterium tuberculosis recombinant N-terminal 6His-tagged HGPRT expressed in Escherichia coli BL21 (DE3) using fixed concentration of guanine and variable concentrations of PRib-PP as substrate in presence of pyrophosphate by spectrophotometric analysis
T1 sequence (P9WHQ9 whole entry): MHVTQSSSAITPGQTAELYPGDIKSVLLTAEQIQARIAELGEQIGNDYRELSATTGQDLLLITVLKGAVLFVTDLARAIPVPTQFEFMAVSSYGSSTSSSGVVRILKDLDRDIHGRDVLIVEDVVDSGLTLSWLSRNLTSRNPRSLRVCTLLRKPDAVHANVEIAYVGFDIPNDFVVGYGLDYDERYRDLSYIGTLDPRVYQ
Outline: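 Continuous assay of recombinant MtHGPRT at 257.5 nm (guanine to GMP) in 0.01 M phosphate, 12 mM MgCl2, pH 7.4, with 400 μM pyrophosphate added.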

[2] = biological target: T2, Hypoxanthine-guanine phosphoribosyltransferase (Homo sapiens, UniProt P00492); assay: Inhibition of human HGPRT using fixed concentration of guanine and variable concentrations of PRib-PP as substrate by spectrophotometric analysis
T2 sequence (P00492 whole entry): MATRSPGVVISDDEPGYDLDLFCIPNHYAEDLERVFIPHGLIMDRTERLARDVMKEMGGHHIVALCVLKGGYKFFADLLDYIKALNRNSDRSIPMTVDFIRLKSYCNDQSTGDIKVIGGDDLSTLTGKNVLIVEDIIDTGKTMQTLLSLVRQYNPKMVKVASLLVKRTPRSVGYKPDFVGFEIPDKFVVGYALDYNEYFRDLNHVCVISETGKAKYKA

[3] = biological target: T1, Hypoxanthine-guanine phosphoribosyltransferase; assay: Inhibition of Mycobacterium tuberculosis recombinant N-terminal 6His-tagged HGPRT expressed in Escherichia coli BL21 (DE3) using fixed concentration of guanine and variable concentrations of PRib-PP as substrate by spectrophotometric analysis
Outline: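 Recombinant MtHGPRT, stored in 0.1 M Tris-HCl, 12 mM MgCl2, pH 7.4 with 200 μM PRib-PP at -80 °C. Continuous spectrophotometric assay following guanine to GMP at 257.5 nm in 0.01 M phosphate, 12 mM MgCl2, pH 7.4.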

[4] = Ratio of Ki for Mycobacterium tuberculosis recombinant N-terminal 6His-tagged HGPRT expressed in Escherichia coli BL21 (DE3) to Ki for human HGPRT
[5] = system: Mycobacterium tuberculosis; assay: Antitubercular activity against replicating stage of Mycobacterium tuberculosis H37Rv after 5 days by resazurin dye-based assay; format: functional; details: 120 h
[6] = system: Mycobacterium tuberculosis; assay: Antitubercular activity against Mycobacterium tuberculosis H37Rv after 5 days under hypoxic condition by resazurin dye-based assay; format: functional; details: 120 h
[7] = system: Mycobacterium tuberculosis; assay: Antitubercular activity against Mycobacterium tuberculosis H37Rv infected in human THP-1 cells after 4 days by fluorescence based assay; format: functional; details: 96 h
Outline: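 THP-1 cells differentiated with 50 ng/ml PMA for 72 h (5×10^5 cells/mL), infected with mCherry-expressing H37Rv at MOI 1:1 for 2 h, washed twice to remove extracellular bacilli.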

[8] = Cytotoxicity against human A549 cells after 4 days by Coulter counting analysis; format: cell-based
Outline: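 A549 cells seeded at 7500/well; serially diluted compounds added the next day. After 4 days at 37 °C, cells were trypsinized and counted. CC50 is the concentration that gives 50% inhibition of proliferation relative to no-compound control. It was obtained by extrapolation assuming a semi-log dose-response.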

[9] = system: Mycobacterium tuberculosis; assay: Ratio of MIC90 for Mycobacterium tuberculosis H37Rv under hypoxic condition to MIC90 for replicating stage of Mycobacterium tuberculosis H37Rv; format: functional
Outline: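 Inhibitors were serially diluted, incubated 5 days at 37 °C, then read by fluorescence (ex 530/em 590) for MIC90. The hypoxic arm used a 0.1% O₂ chamber, was read 48 h after resazurin addition, and ran isoniazid controls in parallel.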

[10] = biological target: T2, Hypoxanthine-guanine phosphoribosyltransferase; assay: Inhibition of recombinant human HGPRT using fixed concentration of guanine and variable concentrations of PRib-PP as substrate by Hanes plot analysis

Compound | Ki [2] [nM] | Ki [3] [nM] | Ratio Ki [4] | further results
O=P(O)(O)CO[C@H]1CNC[C@H]1n1cnc2c(O)ncnc21 | 327000 | 88000 | 0.3 | Ki [1]: 3000 nM
O=C(CCP(=O)(O)O)N1C[C@H](OCCP(=O)(O)O)[C@H](n2cnc3c(O)ncnc32)C1 | 600 | 420 | 0.7 | –
O=C(CCP(=O)(O)O)N1C[C@@H](n2cnc3c(O)ncnc32)[C@H](OC[C@@H](O)P(=O)(O)O)C1 | – | 60 | – | –
Nc1nc2c(ncn2[C@@H]2CN(C(=O)CCP(=O)(O)O)C[C@H]2OC[C@@H](O)P(=O)(O)O)c(=O)[nH]1 | – | 60 | 20 | MIC90 [5]: 14 µM (≈ 6.95 µg/mL); MIC90 [6]: 29 µM (≈ 14.4 µg/mL); MIC90 [7]: 85 µM (≈ 42.2 µg/mL); CC50 at 96 h [8]: 132000 nM; Ratio [9]: 2; Ki [10]: 3 nM
Nc1nc2c(ncn2[C@@H]2CN(C(=O)CCP(=O)(O)O)C[C@H]2OC[C@H](O)P(=O)(O)O)c(=O)[nH]1 | – | 130 | 16 | Ki [10]: 8 nM
Nc1nc2c(ncn2[C@@H]2CNC[C@@H]2OCP(=O)(O)O)c(=O)[nH]1 | 29000 | 8000 | 0.3 | Ki [1]: 740 nM
O=C(CCP(=O)(O)O)N1C[C@@H](n2cnc3c(O)ncnc32)[C@H](OC[C@H](O)P(=O)(O)O)C1 | – | 200 | – | –
Nc1nc2c(ncn2[C@@H]2CN(C(=O)CCP(=O)(O)O)C[C@@H]2OCCP(=O)(O)O)c(=O)[nH]1 | 30 | 40 | 1.3 | –
